Results gathered from unrelated publications.
Compare with care: the assays were run in different laboratories. pIC50: −log10 of the molar value.
PDE7A: High affinity 3',5'-cyclic-AMP phosphodiesterase 7A (PDE7A, Homo sapiens, UniProt Q13946)
MAOA: Amine oxidase [flavin-containing] A (MAOA, Homo sapiens, UniProt P21397)
PRMT3: Protein arginine N-methyltransferase 3 (PRMT3, Homo sapiens, UniProt O60678)
SLC22A6: Solute carrier family 22 member 6 (SLC22A6, Homo sapiens, UniProt Q4U2R8)
TDP1: Tyrosyl-DNA phosphodiesterase 1 (TDP1, Homo sapiens, UniProt Q9NUW8)

Structure (SMILES) | target | assay | conditions | pIC50
CN1C(=O)c2c(nn(Cc3ccc(-c4cccc(F)n4)cc3)c2Nc2ccccc2)N2C1=N[C@@H]1CCC[C@@H]12 | PDE7A | enzyme activity, inhibitor |  | < 7.00
COc1cc(/C=C/C(=O)N2CCC(Cc3ccccc3)CC2)ccc1OCc1ccccc1 | MAOA | enzyme activity, inhibitor, fluorescence |  | 4.09
CC1(C)C(/C=C/C=C2/N(CCCc3ccccc3)c3ccc(Cl)cc3C2(C)C)=[N+](CCCc2ccccc2)c2ccc(Cl)cc21 | Protein arginine N-methyltransferase 5 (PRMT5, Homo sapiens, UniProt O14744) | enzyme activity, inhibitor, radiometric |  | 5.66
Nc1ncnc2c1ncn2[C@@H]1O[C@H](CSCCNC(=O)NC2CCCCC2)[C@@H](O)[C@H]1O | PRMT3 | enzyme activity, inhibitor, fluorescence |  | < 4.00
O=C1NC(=O)/C(=C/c2ccc(OCCNc3nc4c(cnn4C4CCCC4)c(=O)[nH]3)c(F)c2)S1 | PDE7A | enzyme activity, inhibitor |  | 7.57
Nc1ncnc2c1ncn2[C@@H]1O[C@H](CSCCNC(=O)Nc2cccc3ccccc23)[C@@H](O)[C@H]1O | PRMT3 | enzyme activity, inhibitor, fluorescence |  | 4.09
O=c1cc(-c2ccc(O)cc2)oc2cc(O)c([C@@H]3O[C@H](CO)[C@@H](O)[C@H](O)[C@H]3O)c(O)c12 | MAOA | enzyme activity, inhibitor |  | 4.59
C[C@H]1Oc2cc(cnc2N)-c2c(nn(C)c2C#N)CN(C)C(=O)c2ccc(F)cc21 | Focal adhesion kinase 1 (PTK2, Homo sapiens, UniProt Q05397) | enzyme activity, inhibitor, radiometric |  | 8.40
O=c1oc(Cl)c(Cl)c2ccccc12 | Rhomboid protease AarA (Providencia stuartii, UniProt P46116) | enzyme activity, inhibitor, fluorescence |  | 5.00
CSc1ccc(/C=C2/C(C)=C(CC(=O)O)c3cc(F)ccc32)cc1 | Cone cGMP-specific 3',5'-cyclic phosphodiesterase subunit alpha' (PDE6C, Homo sapiens, UniProt P51160) | enzyme activity, inhibitor |  | < 4.00
CCS(=O)(=O)N1CC(CC#N)(n2cc(-c3ncnc4[nH]ccc34)cn2)C1 | SLC22A6 | transporter uptake, inhibitor |  | < 4.00
CNC(=O)c1cc2c(Oc3ccc(NC(=O)C4(C(=O)Nc5ccc(F)cc5)CC4)cc3)ccnc2cc1OC | Receptor-interacting serine/threonine-protein kinase 2 (RIPK2, Homo sapiens, UniProt O43353) | enzyme activity, inhibitor, radiometric |  | 7.77
O=C(O)CCc1nc(-c2ccccc2)c(-c2ccccc2)o1 | SLC22A6 | transporter uptake, inhibitor |  | 6.05
CN(C)CCCN1c2ccccc2Sc2ccc(Cl)cc21 | Glutathione reductase, mitochondrial (GSR, Homo sapiens, UniProt P00390) | enzyme activity, inhibitor, absorbance |  | < 4.00
O=C(O)c1ccc(Nc2c(-c3ccc(S(=O)(=O)O)cc3)nc3ccccn23)cc1 | TDP1 | enzyme activity, inhibitor |  | < 4.00
COc1cc2c(OC)nc3c4cc5c(cc4cc(OCCCN4CCC(O)CC4)c3c2cc1OC)OCO5 | TDP1 | enzyme activity, inhibitor |  | 4.89 to 5.26
O=c1oc2c(cc1O)oc(=O)c1cc(O)c(O)c(O)c12 | L-lactate dehydrogenase A chain (LDHA, Homo sapiens, UniProt P00338) | enzyme activity, inhibitor | pH 7.4 | 3.98
CN1CCN(c2ccc(Nc3ncc4cc(C#N)c(=O)n(C5CCCC5)c4n3)cc2)CC1 | Tyrosine-protein kinase Lyn (LYN, Homo sapiens, UniProt P07948) | enzyme activity, inhibitor |  | 7.45
N#Cc1ccc(COc2cccc(C3CCN(Cc4nc5ccc(C(=O)O)cc5n4C[C@@H]4CCO4)CC3)n2)c(F)c1 | Glucagon-like peptide 2 receptor (GLP2R, Homo sapiens, UniProt O95838) | cAMP, antagonist |  | 5.44
